Test results published in ChEMBL document CHEMBL1132556, “Combined effect of platination and intercalation upon DNA binding of novel cytotoxic Pt-bis(naphthalimide) complexes” (J Med Chem, 1999).

What was measured:
Mus musculus = organism: Mus musculus; assay: (§1) Compound was tested for inhibitory activity against transformed Pam 212-ras murine keratinocytes; activity expressed in Mean IC50 values; type: functional, organism-based
How it was run: (§2)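 Cell survival in drug-treated cultures read by MTT assay. Compound stock solutions (0.5–1.2 mg/mL) were freshly prepared before use. Cells: ovarian carcinoma lines A2780, A2780cisR, CH1 and CH1cisR; normal murine keratinocytes Pam 212; Pam 212-ras, which are murine keratinocytes transformed with the v-H-ras oncogene and resistant to cis-DDP.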

CH1 [1] = assay: Compound was tested for inhibitory activity against CH1cisR human ovarian carcinoma cell line; activity expressed in Mean IC50 values; type: functional, cell-based; how it was run: as §2
[2] = as §1; type: functional, Mus musculus; how it was run: as §2
A2780 [3] = assay: Compound was tested for inhibitory activity against A2780cisR human ovarian carcinoma cell line; activity expressed in Mean IC50 values; type: functional, cell-based; how it was run: as §2
A2780 [4] = assay: Compound was tested for inhibitory activity against A2780 human ovarian carcinoma cell line; activity expressed in Mean IC50 values; type: functional, cell-based; how it was run: as §2
CH1 [5] = assay: Compound was tested for inhibitory activity against CH1 human ovarian carcinoma cell line; activity expressed in Mean IC50 values; type: functional, cell-based; how it was run: as §2
[6] = Compound was tested for inhibitory activity against normal Pam 212 murine keratinocytes; activity expressed in Mean IC50 values; type: functional, Mus musculus; how it was run: as §2

| Compound | IC50 (Mus musculus) [µM] | IC50 (CH1 [1]; ch1cisr) [µM] | IC50 [2] [µM] | IC50 (A2780 [3]; a2780) [µM] | IC50 (A2780 [4]; a2780) [µM] | IC50 (CH1 [5]; ch1) [µM] | IC50 [6] [µM] | IC50 (A2780 [3]; Homo sapiens, A2780) [µM] | IC50 (A2780 [4]; Homo sapiens, A2780) [µM] | IC50 (CH1 [5]; Homo sapiens, CH1) [µM] | IC50 (CH1 [1]; Homo sapiens, CH1cisR) [µM] |
| --- | --- | --- | --- | --- | --- | --- | --- | --- | --- | --- | --- |
| CISPLATIN | 165 | 0.65 |  |  |  |  |  |  |  |  |  |
| Platinum cyclobutane-1,1-dicarboxylic acid-bis-(naphthalimide) complex |  | 0.6 | 89 | 1 | 0.28 | 0.35 | 158 |  |  |  |  |
| O=C1c2cccc3cccc(c23)C(=O)N1CCNCCNCCN1C(=O)c2cccc3cccc(c23)C1=O |  |  | 160 |  |  |  | 140 | > 100 | > 10 | > 10 | > 100 |
